# Results taken from paper PMC7807167 (Methods (San Diego, Calif.), 2021).
# Like-named read-outs stand apart in the source and are kept apart here.
# Key:
# ATCC Vero E6 cells = details: for Cytotoxicity: Vero E6, tested range up to 50 μM
# SARS-CoV-2/MT020880 [1] = type: cell-based; details: for IC-50_Viral Spread assay: ‘Very wide’ = some activity at high concentrations too staggering to plot
# SARS-CoV-2 = type: cell-based; details: for inhibitory activity against SARS-CoV-2: concentration range tested; for anti-SARS-CoV-2 activity at 25 µM: Fig 6, Fig 7
# SARS-CoV-2/MT020880 [2] = type: cell-based; details: for IC50_Viral Entry blocking assay: ‘Very wide’ = some activity at high concentrations too staggering to plot
# 3CLpro [3] = biological target: T1, 3CLpro (Severe acute respiratory syndrome coronavirus 2, UniProt P0DTD1); assay: 3CLpro enzyme inhibition assay; type: biochemical, SARS-CoV-2
# Summary of the method: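 Inhibitor (0–1000 µM) preincubated about 5 min with 3CLpro (0.4 µM) in Tris-HCl pH 7.3, 1 mM EDTA, triplicate, 25 °C. Started with TVLQ-AMC (40 µM) at fixed concentration, shaken 5 s. Fluorescence (excitation 364 nm) read continuously over time.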
# 3CLpro [4] = biological target: T1, 3CLpro; assay: Preliminary compound screening for 3CLpro inhibitors; type: biochemical, SARS-CoV-2; details: four concentrations, 1–50 µM, 3CLpro 0.4 µM, TVLQ-AMC 40 µM
# Summary of the method: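 Duplicate wells, 25 °C. Test compound (1–50 µM) or DMSO (0 µM) preincubated about 5 min with 3CLpro (0.4 µM) in Tris-HCl pH 7.3, 1 mM EDTA. Started with TVLQ-AMC (40 µM), shaken 5 s, emission 440 nm (excitation 364 nm) read 1 min–3 h. Controls: 6–8 DMSO wells, 2 no-enzyme wells. Two replicate screens; emission normalized to 0 µM at 3 h.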
Molecule,Cytotoxicity (ATCC Vero E6 cells),IC-50_Viral Spread assay (SARS-CoV-2/MT020880 [1]),inhibitory activity against SARS-CoV-2 (SARS-CoV-2),IC50_Viral Entry blocking assay (SARS-CoV-2/MT020880 [2]),IC50 (3CLpro [3]) [µM],activity in 3CLpro screening (rate of substrate cleavage) (3CLpro [4]),anti-SARS-CoV-2 activity at 25 µM (SARS-CoV-2) [%],"concentration with high cytotoxicity (ATCC Vero E6 cells; ATCC E6 Vero cells, number of nuclei counted) [µM]",Percent inhibition at 50 µM (SARS-CoV-2/MT020880 [1]) [%],"Percent inhibition at 50 µM (SARS-CoV-2/MT020880 [2]; viral entry assay, 50 µM) [%]"
OC[C@H]1O[C@@H](O[C@@H]2[C@@H](CO)OC(O)(CO)[C@H]2O)[C@H](O)[C@@H](O)[C@H]1O (mixture of isomers) [Lactulose],Nontoxic within tested conc. range,nil,no observed inhibitory activity,nil,,,,,,
NCC[C@H](O)C(=O)N[C@@H]1C[C@H](N)[C@@H](O[C@H]2O[C@H](CN)[C@@H](O)[C@H](O)[C@H]2O)[C@H](O)[C@H]1O[C@H]1O[C@H](CO)[C@@H](O)[C@H](N)[C@H]1O [Amikacin hydrate],Nontoxic within tested conc. range,(Very wide),,(Very wide),,,,,,
[H]/N=C(/N)SCCCn1cc(C2=C(c3cn(C)c4ccccc34)C(=O)NC2=O)c2ccccc21 [Bisindolylmaleimide IX],Nontoxic within tested conc. range,,,,114 ± 5.2,significant activity,,,,
O=C(CCCN1CCC(O)(c2ccc(Cl)cc2)CC1)c1ccc(F)cc1 [Haloperidol],Non-toxic within tested conc. range,,,,,very mild activity,9.8,,,
COCC(=O)Nc1c(I)c(C(=O)NCC(O)CO)c(I)c(C(=O)N(C)CC(O)CO)c1I (stereo not shown) [Iopromide],Nontoxic within tested conc. range,nil,no observed inhibitory activity,nil,,,,,,
NC[C@@H]1O[C@H](O[C@H]2[C@@H](O)[C@H](O[C@@H]3[C@@H](O)[C@H](N)C[C@H](N)[C@H]3O[C@H]3O[C@H](CO)[C@@H](O)[C@H](O)[C@H]3N)O[C@@H]2CO)[C@H](N)[C@@H](O)[C@@H]1O [Paromomycin],Nontoxic within tested conc. range,(Very wide),,,,,2.3,,,
C[C@@H]1O[C@@H](OC[C@H]2O[C@@H](Oc3c(-c4ccc(OCCO)c(OCCO)c4)oc4cc(OCCO)cc(O)c4c3=O)[C@H](O)[C@@H](O)[C@@H]2O)[C@H](O)[C@H](O)[C@H]1O [Troxerutin],Nontoxic within tested conc. range,(Very wide),,(Very wide),,,2.8,,,
Ivermectin,Toxic above 50 µM,,,,,,,> 16.67,46,99
